Screening results from PubChem.
Most compounds without a hit are left out; they make up all but 5.2% or so of the library.
EBNA-1 inh: blocks EBNA-1 binding to DNA; EBNA-1 DNA binding, fluorescence polarization; inhibition, % at 14.8 µM; AID 1950; hit rate 0.34% among 300,000; in the data active = inhibition above about 28%
ALR inh: blocks human ALR sulfhydryl oxidase activity | inhibition, % (no concentration beside the values) | P55789 | hit rate 3.8% among 290,000 | purified ALR, DTT oxidation, H2O2 HRP-luminol luminescence;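 active = mean replicate inhibition above about 79%, with every replicate also reaching it, limit read from the data; inconclusive = only one of the two criteria met; inactive = mean below limit and not every replicate reaching it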
Target sequence (P55789 whole entry, looked up): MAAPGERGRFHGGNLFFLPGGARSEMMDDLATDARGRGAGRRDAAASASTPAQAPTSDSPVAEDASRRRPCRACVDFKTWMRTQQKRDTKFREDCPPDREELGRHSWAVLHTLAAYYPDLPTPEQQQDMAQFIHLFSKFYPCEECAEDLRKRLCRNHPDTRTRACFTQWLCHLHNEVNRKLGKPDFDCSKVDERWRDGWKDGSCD
M18AAP inhibitor: blocks P. falciparum M18 aspartyl aminopeptidase | recombinant PfM18AAP, H-Glu-NHMec fluorogenic cleavage | inhibition, % at 7.35 µM | hit rate 1.2% among 290,000;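 active = inhibition above the campaign mean inhibition over all tested compounds plus 3 SD, cut at about 28% in these data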;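 note: 0% = plate median of test compound wells and 100% = 2 mM ZnCl2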
HCV core dimer: blocks dimerization of HCV core protein; TR-FRET GST/Flag-core106 dimerization, 1536-well; inhibition, % at 5 µM; hit rate 0.33% among 300,000; AID 1899;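 active = inhibition above the mean of all tested compounds plus 3 SD, set per screening campaign, cut at about 45% in these data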
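Assay system: GST-tagged and Flag-tagged HCV core protein residues 1-106 / Times: compound-protein-antibody incubation 4 h at 22.5 °C / Signal: time-resolved FRET, ex 340 nm, em 617 and 671 nm / Evaluation: % inhibition based on acceptor/donor emission ratio / Benchmarks: wells lacking GST-core106 and wells with excess unlabelled core106 / Repeats: singlicate, one well per compound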
HCV NS3 hel inh: HCV NS3 helicase inhibition; inhibition, % at 10.9 µM; hit rate 0.56% among 290,000; NS3 helicase DNA unwinding, Cy5 molecular beacon fluorescence; AID 1800;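 active = inhibition above the mean of all tested compounds plus 3 SD, set per campaign, cut at about 35% in these data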;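 note: 0% = DMSO wells and 100% = thioflavine S control wells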
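System: HCV NS3 helicase fragment; control set: DMSO and thioflavine S; technique: Cy5 fluorescence at 0 and 60 min, beacon hairpin quenching; reagent: beacon DNA duplex substrate plus ATP; replicates: singlicate; schedule: 1 h reaction at 25 °C, ATP-initiated; medium: MOPS buffer pH 6.5 with MgCl2, DTT, Tween20, BSA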
ZTA counter: ZTA (EBV) inhibition in EBNA-1 counter-screen; ZTA-DNA binding, fluorescence polarization; inhibition, % at 11 µM; hit rate 0.15% among 320,000; in the data active = inhibition above about 33%
Target sequence (P03206 whole entry, looked up): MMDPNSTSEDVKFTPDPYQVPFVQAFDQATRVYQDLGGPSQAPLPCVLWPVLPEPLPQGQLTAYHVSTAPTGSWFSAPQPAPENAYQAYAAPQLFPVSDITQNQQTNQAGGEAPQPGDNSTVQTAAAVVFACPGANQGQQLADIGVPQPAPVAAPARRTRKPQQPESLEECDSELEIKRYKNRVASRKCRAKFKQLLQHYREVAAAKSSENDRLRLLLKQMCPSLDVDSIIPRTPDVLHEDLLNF
Active calls of the source: *.

`COc1ccc(N2C(=O)CC(NNc3ncc(Cl)cc3Cl)C2=O)cc1` (stereo not given) gave EBNA-1 inh -0.4, ALR inh 83.8*, M18AAP inhibitor 15.5, HCV core dimer 4.8, HCV NS3 hel inh 21.3 and ZTA counter 9.1.
Cc1ccc(-n2c(SCC(=O)N3CC(=O)Nc4ccccc43)nc3ccccc3c2=O)cc1 was read as EBNA-1 inh -1.1, ALR inh 98.3*, M18AAP inhibitor 2.9, HCV core dimer 12.6, HCV NS3 hel inh 11.4 and ZTA counter 0.4.
For CCOC(=O)NN1C(=O)c2ccccc2NC1c1ccccc1 (stereo not given) the results were EBNA-1 inh 3.6, ALR inh -8.8, M18AAP inhibitor -2.4, HCV core dimer 6.4, HCV NS3 hel inh 6.4 and ZTA counter 10.2.
For COc1ccc2cc(C(=O)N3CCc4ccccc43)[nH]c2c1 the results were EBNA-1 inh -4.8, ALR inh -14.2, M18AAP inhibitor 10.5, HCV core dimer -15.0, HCV NS3 hel inh 27.6 and ZTA counter -11.8.
`CS(=O)(=O)c1ccc(Cl)c(NC(=O)CN2C(=O)C3CCCCC3C2=O)c1` (stereo not given) gave EBNA-1 inh -2.3, ALR inh -0.8, HCV core dimer -9.5 and ZTA counter 0.0.
For Cc1occc1C(=O)Nc1ccc2c(c1)OCCO2 the results were EBNA-1 inh 2.4, ALR inh -1.9, M18AAP inhibitor 2.1, HCV core dimer 11.2, HCV NS3 hel inh -2.6 and ZTA counter 6.8.
CCOC(=O)N1CCN(C(=O)Cc2ccc(Cl)cc2)CC1 was read as EBNA-1 inh -0.8, ALR inh 96.1*, M18AAP inhibitor -8.1, HCV core dimer -5.6, HCV NS3 hel inh 1.5 and ZTA counter -15.3.
For Cc1sc(N)c(C#N)c1C the results were EBNA-1 inh 1.7, M18AAP inhibitor 36.5*, HCV core dimer -6.5, HCV NS3 hel inh 7.3 and ZTA counter -9.3.
Screening COc1ccc(-c2nc(SC(CC(=O)NCCO)c3cccs3)n[nH]2)cc1 (stereo not given) returned EBNA-1 inh -3.9, ALR inh inactive, M18AAP inhibitor -0.4, HCV core dimer 0.1, HCV NS3 hel inh 9.1 and ZTA counter 6.6.
Screening O=C(NC1CCN(Cc2ccccc2)CC1)c1cccc(S(=O)(=O)Nc2ccc(SC(F)F)cc2)c1 returned ALR inh 99.0*.
`CN1CCN(C(=O)c2ccc3c(c2)N(Cc2ccccc2)CCS3)CC1` gave EBNA-1 inh -14.0, ALR inh 98.5*, M18AAP inhibitor -10.7, HCV core dimer -9.9, HCV NS3 hel inh -21.6 and ZTA counter 3.0.
`O=C1CCCCN1CCC(=O)N1CCCC(Nc2ccccc2)C1` (stereo not given) gave EBNA-1 inh 2.1, ALR inh 4.3, M18AAP inhibitor 12.9, HCV core dimer -4.8, HCV NS3 hel inh 9.8 and ZTA counter -11.4.
CCOc1ccc(NC(=O)C(C)SC(N)=O)cc1 (stereo not given) was read as EBNA-1 inh -5.5, ALR inh 98.9*, M18AAP inhibitor 7.8, HCV core dimer -1.8, HCV NS3 hel inh -4.8 and ZTA counter -8.5.
For CN(CC(=O)Nc1ccccc1C(F)(F)F)Cc1c(O)ccc2ccccc12 the results were EBNA-1 inh -13.9, M18AAP inhibitor 6.1, HCV core dimer -1.2, HCV NS3 hel inh -9.5 and ZTA counter -4.7.
CCc1cc(SC#N)cc(C)c1NC(=O)CCl was read as EBNA-1 inh -2.6, ALR inh 98.4*, M18AAP inhibitor -1.3, HCV core dimer -0.9, HCV NS3 hel inh 2.1 and ZTA counter 13.3.
`COC(=O)c1cc(NCc2ccc3c(c2)OCO3)ccc1N1CCOCC1` gave EBNA-1 inh -6.4, ALR inh -0.8, M18AAP inhibitor 4.5, HCV core dimer -7.1, HCV NS3 hel inh -3.5 and ZTA counter -3.1.
For Cc1c(O)ccc(NS(=O)(=O)c2ccccc2)c1C the results were EBNA-1 inh -1.9, ALR inh 98.8*, M18AAP inhibitor -47.5, HCV core dimer -0.7, HCV NS3 hel inh -4.1 and ZTA counter -4.9.
Screening Cc1cc(=O)n(C)c(=O)n1CCCCCN1CCCC1 returned EBNA-1 inh -3.1, ALR inh 99.5*, M18AAP inhibitor 3.2, HCV core dimer -8.5, HCV NS3 hel inh 0.1 and ZTA counter -18.6.
`CSc1ncc(Cl)c(C(=O)C(C#N)c2nc3c(C)cc(C)cc3c(=O)[nH]2)n1` (stereo not given) gave EBNA-1 inh 7.4, ALR inh 86.4*, M18AAP inhibitor -1.0, HCV core dimer 18.4, HCV NS3 hel inh 23.9 and ZTA counter 7.6.
For CSc1ccc(/C=C/C(=O)N2CCCN(C)CC2)cc1 the results were EBNA-1 inh -4.4, ALR inh 99.0*, M18AAP inhibitor -1.2, HCV core dimer 2.3, HCV NS3 hel inh 0.6 and ZTA counter 3.7.
`Cc1cn2c(=O)c(C(=O)N3CCN(c4ccccc4F)CC3)cnc2s1` gave EBNA-1 inh 14.8, ALR inh -0.5, HCV core dimer 1.0 and ZTA counter 4.7.
Screening Cc1cc(C(=O)OCC(=O)NC2CCCCC2C)c2ccccc2n1 (stereo not given) returned ALR inh -25.7.
CCc1ccc(Oc2nnnn2-c2ccc(C(N)=O)cc2)cc1 was read as EBNA-1 inh 3.8, ALR inh -3.5, M18AAP inhibitor -2.6, HCV core dimer 3.0, HCV NS3 hel inh -1.8 and ZTA counter 11.0.
CCCCCCC(=O)N(O)C1CC(=O)N(c2ccc(C)cc2)C1=O (stereo not given) was read as EBNA-1 inh -2.5, ALR inh -2.0, M18AAP inhibitor -79.8, HCV core dimer 3.1, HCV NS3 hel inh 19.3 and ZTA counter 9.3.
CC(=O)Nc1cccc(N2CCCC2=O)c1 was read as EBNA-1 inh -0.1, ALR inh 99.5*, M18AAP inhibitor -0.7, HCV core dimer -0.8, HCV NS3 hel inh 5.4 and ZTA counter -5.7.
Cc1cc(Br)ccc1NCc1ccccn1 was read as EBNA-1 inh 1.8, ALR inh 98.4*, M18AAP inhibitor 2.8, HCV core dimer 5.9, HCV NS3 hel inh -0.6 and ZTA counter 11.6.
Screening Cc1cc(NS(=O)(=O)c2ccccc2)c([N+](=O)[O-])cc1C returned EBNA-1 inh -0.9, ALR inh -39.7, M18AAP inhibitor -11.1, HCV core dimer 10.0, HCV NS3 hel inh 0.5 and ZTA counter -4.4.
Screening COc1ccc(CC(=O)N/N=C(/C)CC(=O)N(C)c2ccccc2)cc1 returned EBNA-1 inh 1.8, ALR inh -2.5, M18AAP inhibitor -1.2, HCV core dimer -2.7, HCV NS3 hel inh -1.5 and ZTA counter 3.5.
For Cc1ccc2nc(NC(=O)C3CCN(S(=O)(=O)c4cc([N+](=O)[O-])ccc4Cl)CC3)sc2c1 the results were EBNA-1 inh 13.6, ALR inh 2.9, M18AAP inhibitor 1.9, HCV core dimer 65.7*, HCV NS3 hel inh -22.1 and ZTA counter 4.9.
For Cc1nn(C)c(C)c1S(=O)(=O)N(CC(=O)NC1CCCCCC1)c1ccc(C(C)C)cc1 the results were EBNA-1 inh -10.9, ALR inh 1.5, M18AAP inhibitor 0.3, HCV core dimer -0.8, HCV NS3 hel inh 2.8 and ZTA counter -8.1.
`C=CCOc1c(Br)cc(/C=C2/NC(=S)N(C(C)=O)C2=O)cc1OC` gave EBNA-1 inh 4.5, ALR inh 12.3, M18AAP inhibitor 11.8, HCV core dimer 8.0, HCV NS3 hel inh 23.8 and ZTA counter 0.9.
